{
  "source": "ChEMBL document CHEMBL1124298",
  "about": "“Synthesis and antineoplastic activity of 5-aryl-2,3-dihydropyrrolo[2,1-b]thiazole-6,7-dimethanol 6,7-bis(isopropylcarbamates)” (J Med Chem, 1988)",
  "key": {"HL-60 [1]": {"system": "HL-60", "test": "Concentration required to reduce cell number (HL-60 human promyelocytic leukemia cell line) on day 7 by 50%", "type": "functional, cell-based", "conditions": "HL-60, 168 h", "method_in_brief": "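HL-60 cells were grown in RPMI 1640 with 10% heat-inactivated FBS at 37 °C in humidified 10% CO2, resuspended at 10⁵/mL, and given drug. Drug was dissolved in DMSO, with at most 0.2% DMSO in the culture. Cells were counted by Coulter counter on day 7. IC50 is the concentration that reduced cell number by 50%. Values are from three experiments.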"}, "HL-60 [2]": {"system": "HL-60", "test": "Growth inhibitory activity against HL-60 human promyelocytic leukemia cell line relative to NSC-278214", "type": "functional"}},
  "data": [
    {"smiles": "CC(C)NC(=O)OCc1c(COC(=O)NC(C)C)c(-c2ccc(Cl)c(Cl)c2)n2c1CCC2", "values": [
      {"measurement": "IC50", "setting": "HL-60 [1]", "result": 1500, "unit": "nM"},
      {"measurement": "Potency", "setting": "HL-60 [2]", "result": 1}
    ]},
    {"smiles": "CC(C)NC(=O)OCc1c(COC(=O)NC(C)C)c(-c2ccccc2)n2c1SCC2", "values": [
      {"measurement": "IC50", "setting": "HL-60 [1]", "result": 1500, "unit": "nM"},
      {"measurement": "Potency", "setting": "HL-60 [2]", "result": 1}
    ]},
    {"smiles": "CC(C)NC(=O)OCc1ccccc1COC(=O)NC(C)C", "values": [
      {"measurement": "IC50", "setting": "HL-60 [1]", "result": "> 300000", "unit": "nM"},
      {"measurement": "Potency", "setting": "HL-60 [2]", "result": "<0.005"}
    ]},
    {"smiles": "CC(C)NC(=O)OCc1c(COC(=O)NC(C)C)c(-c2ccc(Cl)c(Cl)c2)n2c1SCC2", "values": [
      {"measurement": "IC50", "setting": "HL-60 [1]", "result": 1900, "unit": "nM"},
      {"measurement": "Potency", "setting": "HL-60 [2]", "result": 0.79}
    ]},
    {"smiles": "CC(C)NC(=O)OCc1c(COC(=O)NC(C)C)c(-c2ccc(Cl)cc2)n2c1SCC2", "values": [
      {"measurement": "IC50", "setting": "HL-60 [1]", "result": 850, "unit": "nM"},
      {"measurement": "Potency", "setting": "HL-60 [2]", "result": 1.76}
    ]},
    {"smiles": "CC(C)NC(=O)OCc1c(COC(=O)NC(C)C)c(-c2ccc(F)cc2)n2c1SCC2", "values": [
      {"measurement": "IC50", "setting": "HL-60 [1]", "result": 1600, "unit": "nM"},
      {"measurement": "Potency", "setting": "HL-60 [2]", "result": 0.94}
    ]}
  ]
}
